In ChEMBL document CHEMBL1134512, “Bicyclic analogues of D-myo-inositol 1,4,5-trisphosphate related to adenophostin A: synthesis and biological activity” (J Med Chem, 2001):
pEC50, pKd: −log10 of the molar value.

Key:
Rattus norvegicus [1] = species on record: Rattus norvegicus; test: […] on [Ca2+] release from the intracellular stores of permealized hepatocytes; format: functional; conditions: Hepatocyte
Procedure, shortened: (§1)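 Permeabilized rat hepatocytes loaded with 45Ca2+ to steady state (5 min, 37 °C) in cytosol-like medium pH 7.0 with ATP 1.5 mM, creatine phosphate 5 mM, creatine phosphokinase 5 units/mL, FCCP 10 µM. Thapsigargin (1.25 µM) added, agonist 30 s later, store Ca2+ measured by rapid filtration after 60 s. Four-parameter logistic fit gives EC50, Hill slope, maximal release; three experiments.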

Rattus norvegicus [2] = species on record: Rattus norvegicus; test: Fraction of total [Ca2+] stores released by a maximal concentration of the compound; format: functional; procedure, shortened: as §1
[3] = Ratio to Ins(1,4,5)P3 was measured(ratio greater than 1 denotes greater affinity and less than -1 denotes lesser affinity)
Hepatocyte = test: Hill coefficient for the effect on [Ca2+] release from the intracellular stores of permealized hepatocytes; format: cell-based; procedure, shortened: as §1
[4] = Ratio to Ins(1,4,5)P3, for the effect on [Ca2+] release from the intracellular stores of permealized hepatocytes (ratio greater than 1 denotes greater potency and less than -1 denotes lesser potency); format: functional, Hepatocyte
[5] = Binding affinity towards rat liver membrane, measured using equilibrium competition binding with [3H]Inositol(1,4,5)P3
[6] = Hill coefficient, measured using equilibrium competition binding with [3H]Inositol(1,4,5)P3

Ratio [3] | pKd [5] | Hill coefficient [6] | Structure (SMILES) | pEC50 (Rattus norvegicus [1]) | Max response (Rattus norvegicus [2]) [%] | Hill coefficient (Hepatocyte) | Ratio [4]
-14 | 7.21 | 1.12 | O=P(O)(O)O[C@H]1CO[C@@H]2[C@H](O)[C@@H](OP(=O)(O)O)[C@H](OP(=O)(O)O)[C@@H](O)[C@@H]2OC1 | 5.91 | 59 | 2.9 | -14
8.3 | 9.26 | 1.17 | Nc1ncnc2c1ncn2[C@@H]1O[C@H](CO)[C@@H](O[C@H]2O[C@H](CO)[C@@H](OP(=O)(O)O)[C@H](OP(=O)(O)O)[C@H]2O)[C@H]1OP(=O)(O)O [ADENOPHOSTIN A] | 8.04 | 49 | 2.99 | 9.8
-21 | 7.01 | 1.01 | O=P(O)(O)O[C@@H]1CO[C@@H]2[C@H](O)[C@@H](OP(=O)(O)O)[C@H](OP(=O)(O)O)[C@@H](O)[C@@H]2OC1 | 5.78 | 59 | 2.61 | -18
1 | 8.34 | 1.16 | O=P(O)(O)O[C@@H]1[C@H](O)[C@H](O)[C@@H](OP(=O)(O)O)[C@H](OP(=O)(O)O)[C@H]1O [INS(1,4,5)P3] | 7.05 | 59 | 1.48 | 1
